Experimental data: publication PMC2906776 (Bioorganic & medicinal chemistry, 2009)
pEC50: −log10 of the molar value.

How the values were obtained:
T47D/neo cells = assay: ERE activation, luciferase reporter in T47D/neo cells; format: cell-based, human; conditions: read-out: EC50 ERE-luciferase activation, classical ER-dependent
In short: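 T47D:A18/neo stable transfectants were grown in RPMI 1640 with 10% FBS and G418 (500 µg/mL), then held 3 days in phenol red-free, E2-depleted RPMI with G418. 8 × 10^6 cells were electroporated with ERE-tk-Luc (5 µg) plus pCMVβ β-gal (1 µg). The next day, test compound (10^-9–10^-7 mol/L), E2 (10^-9 mol/L) or ethanol vehicle was added for 18 h. Luciferase luminescence was normalized to β-gal.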

[1] = format: in vitro ADME, human; conditions: four days
ER(+) Ishikawa cells = assay: Induction of alkaline phosphatase in Ishikawa cells; format: cell-based, human
MCF-7 cells = conditions: cited from earlier work

Compound: Per-6-(estradiol-17-(1H-1,2,3-triazol-4-yl))-6-deoxy-β-cyclodextrin [Compound 7EqCD]
- pEC50 (T47D/neo cells): < 7.00
- Free EE2 in cell supernatant ([1]; 7EqCD 10 nM, Ishikawa cells): < 50 pM
- Free estrogen (EE2 or E2) in cell supernatant, result in words ([1]; Ishikawa cell culture): EE2 was not observed above detection limits

Compound: NC[C@H]1O[C@@H]2O[C@H]3[C@H](O)[C@@H](O)[C@@H](O[C@H]4[C@H](O)[C@@H](O)[C@@H](O[C@H]5[C@H](O)[C@@H](O)[C@@H](O[C@H]6[C@H](O)[C@@H](O)[C@@H](O[C@H]7[C@H](O)[C@@H](O)[C@@H](O[C@H]8[C@H](O)[C@@H](O)[C@@H](O[C@H]1[C@H](O)[C@H]2O)O[C@@H]8CN)O[C@@H]7CN)O[C@@H]6CN)O[C@@H]5CN)O[C@@H]4CN)O[C@@H]3CN [ACD, Per-6-amino-6-deoxy-β-cyclodextrin]
- Estrogenic activity, result in words (ER(+) Ishikawa cells): inactive

Compound: 17-beta estradiol [Compound E2]
- Potency of E2 relative to the E2–dendrimer conjugate (MCF-7 cells): 3–4 orders of magnitude

Compound: [N-]=[N+]=NC[C@H]1O[C@@H]2O[C@H]3[C@H](O)[C@@H](O)[C@@H](O[C@H]4[C@H](O)[C@@H](O)[C@@H](O[C@H]5[C@H](O)[C@@H](O)[C@@H](O[C@H]6[C@H](O)[C@@H](O)[C@@H](O[C@H]7[C@H](O)[C@@H](O)[C@@H](O[C@H]8[C@H](O)[C@@H](O)[C@@H](O[C@H]1[C@H](O)[C@H]2O)O[C@@H]8CN=[N+]=[N-])O[C@@H]7CN=[N+]=[N-])O[C@@H]6CN=[N+]=[N-])O[C@@H]5C/N=[NH+]\[NH-])O[C@@H]4CN=[N+]=[N-])O[C@@H]3CN=[N+]=[N-] [Compound 2, Per-6-azido-6-deoxy-β-cyclodextrin]
- Estrogenic activity, result in words (ER(+) Ishikawa cells): inactive
